Test [1] can be described thus: reducers of endogenous Her2 protein level, primary screen, SKBR3 breast tumor cells, AlphaScreen, ATP viability (AID 461;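 active = Her2 level under about 52% in both replicate screens, with viability over 70% of control, limit read from the data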;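 as to Her2 level: lower value means less Her2 protein in the cells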;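 as to viability: percent of carrier control wells set as 100% viability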). Conditions: 18-24 h, measured here: SKBR3 viability, ATP luminescence, at 10 µM.
For test [2], the target named is Receptor tyrosine-protein kinase erbB-2 (Homo sapiens) (UniProt P04626). The description is as above. Conditions: 18-24 h, at 10 µM, stronger effect = lower value.
Sequence of Receptor tyrosine-protein kinase erbB-2 (Homo sapiens) (P04626 whole entry, looked up): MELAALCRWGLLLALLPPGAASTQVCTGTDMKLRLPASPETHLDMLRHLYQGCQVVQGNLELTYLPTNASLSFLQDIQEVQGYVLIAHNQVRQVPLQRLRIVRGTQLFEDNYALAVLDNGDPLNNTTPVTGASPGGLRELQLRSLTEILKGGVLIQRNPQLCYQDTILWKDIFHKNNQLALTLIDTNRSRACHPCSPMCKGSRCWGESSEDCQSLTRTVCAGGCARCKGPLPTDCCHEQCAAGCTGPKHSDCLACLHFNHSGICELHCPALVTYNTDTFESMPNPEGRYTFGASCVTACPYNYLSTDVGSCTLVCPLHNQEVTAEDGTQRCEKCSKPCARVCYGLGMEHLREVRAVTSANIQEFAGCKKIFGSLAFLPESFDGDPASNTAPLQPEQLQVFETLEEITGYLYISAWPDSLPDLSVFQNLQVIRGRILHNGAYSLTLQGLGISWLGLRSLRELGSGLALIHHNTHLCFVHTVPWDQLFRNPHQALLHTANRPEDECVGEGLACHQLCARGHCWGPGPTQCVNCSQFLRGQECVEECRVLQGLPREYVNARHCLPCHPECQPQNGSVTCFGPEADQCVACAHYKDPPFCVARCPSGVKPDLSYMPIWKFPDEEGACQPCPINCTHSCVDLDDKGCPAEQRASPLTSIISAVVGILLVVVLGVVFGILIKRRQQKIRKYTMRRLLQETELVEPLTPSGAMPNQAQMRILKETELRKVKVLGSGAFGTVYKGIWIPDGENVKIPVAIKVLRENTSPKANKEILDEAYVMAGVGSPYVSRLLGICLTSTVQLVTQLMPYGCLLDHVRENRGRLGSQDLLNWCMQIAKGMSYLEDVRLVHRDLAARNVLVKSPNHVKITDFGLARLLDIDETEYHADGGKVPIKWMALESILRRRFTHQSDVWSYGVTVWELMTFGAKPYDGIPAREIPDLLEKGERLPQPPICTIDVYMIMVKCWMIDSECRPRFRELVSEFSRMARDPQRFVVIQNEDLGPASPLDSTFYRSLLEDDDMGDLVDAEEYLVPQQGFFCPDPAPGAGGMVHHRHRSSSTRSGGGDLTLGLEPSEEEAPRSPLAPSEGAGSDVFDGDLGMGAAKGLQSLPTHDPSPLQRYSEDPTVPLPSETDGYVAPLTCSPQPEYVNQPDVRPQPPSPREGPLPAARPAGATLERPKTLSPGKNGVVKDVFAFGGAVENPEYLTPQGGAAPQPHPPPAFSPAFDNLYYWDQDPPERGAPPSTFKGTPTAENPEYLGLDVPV
A short description of test [3]: SK-BR-3 cell growth inhibitors, pilot screen, 24 h, human (AID 572;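 active = viability at or below 10% of carrier control in both of two separate runs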;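 also: compound exposure lasted between 18 and 24 h rather than exactly 24 h; 100% = carrier-treated control wells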). Conditions: SK-BR-3 viability, CellTiter-Glo luminescence, at 10 µM, stronger effect = lower value. A general note: In ATP-based viability assays light output follows the ATP content of the culture.
A short description of test [4]: HUVEC growth inhibition – cell-based, human, primary screen (AID 575;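 active = viability at or below 30% in both replicate assays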;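 also: 100% = median of untreated cell wells with 0.1% DMSO on each plate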). Conditions: HUVEC proliferation, CellTiter-Glo luminescence, 72 h; at 10 µM; stronger effect = lower value. An outline of the steps: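 System: primary human umbilical vein endothelial cells; Quantity: 1250 endothelial cells in each well; Buffer or medium: supplemented EBM, 2% fetal bovine serum; Doses: one dose, 10 µM final, 0.1% DMSO; Incubation: 72 h compound incubation; Technique: ATP-based CellTiter-Glo luminescent read; Evaluation: percent of median DMSO-control luminescence; Controls: vehicle and MePR control wells.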

The nature of test [5]: growth inhibitors of H69AR lung tumor, primary screen, human, duplicate replicates (AID 580;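 active = viability at or under a set limit in both replicates, limit being median viability minus 3 SD, cut at about 48% in these data, passing the limit was not always enough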;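 also: 100% = mean luminescence of untreated wells and 0% = no signal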). Conditions: H69AR lung tumor cells viability, ATP luminescence, 72 h; at 10 µM; stronger effect = lower value.
Test [6] in a line: reversal of MRP1-mediated doxorubicin resistance, pilot screen, H69AR cells, doxorubicin co-treatment (AID 601). Conditions: CellTiter-Glo, 72 h, at 10 µM; for differential viability (reversal): stronger effect = higher value.
Test [7] can be described thus: 384-well plate pilot, post-Golgi transport modulator project, inhibition of yeast transport mutant growth (AID 636; in the data active = inhibition above about 31%). Conditions: absorbance 615 nm, about 18 h, stronger effect = higher value.
A short description of test [8]: growth suppression of yeast trafficking mutant, preliminary HTS, modulators of trafficking downstream of Golgi apparatus project, 1536-format plate, OD 615 nm (AID 637; in the data active = inhibition above about 30%). Conditions: yeast transport mutant growth, absorbance 615 nm, 18 h; stronger effect = higher value.
[9] abbreviates: H69AR cells + 2 uM doxorubicin, measured here: viability with 2 uM doxorubicin, stronger effect = lower value.
[10] abbreviates: H69AR cells, compound alone cytotoxicity.

Structures are written as SMILES. The source made the active and inactive calls.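 The calls were made as follows, unless noted: active = viability loss from added drug above about 55%, and viability with drug at most 40%, in both replicates (limit read from the data, passing the limit was not always enough); inconclusive = both conditions met in only one replicate; inactive = neither replicate meets both conditions.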

Turning to `CCOC(=O)N1CCN(C(=O)Cn2ncn3nc(-c4cccs4)cc3c2=O)CC1`, the viability (usually a read-out of living cells in per cent, often relative to untreated cells) was 97% in test [1]; 97% (inactive) in test [3]; 111% (inactive) in test [4]; 90.9% (inactive) in test [5]; 101% in test [6] (setting [9]); 90.9% in test [6] (setting [10]). In addition, the Her2 level in test [2] is 136% (inactive). For the same molecule, the differential viability (reversal) in test [6] (H69AR cells + 2 uM doxorubicin) is -9.68% (inactive). In addition, the figures for the inhibition in test [7] and in test [8] were 1.71% (inactive) and 0.33% (inactive), respectively.
For the molecule `CCCNS(=O)(=O)c1ccc(OCC(=O)NCc2ccc3c(c2)OCO3)cc1`, the viability in test [1] is 105%; in test [3], 105% (inactive); in test [4] it was 88.2% (inactive); in test [5], 94.1% (inactive); in test [6] (setting [9]) it was 89.1%; in test [6] (setting [10]) it was 94.1%. Also, the Her2 level in test [2] is 89.5% (inactive). In addition, the differential viability (reversal) in test [6] (H69AR cells + 2 uM doxorubicin) was 4.96% (inactive). Further, the figures for the inhibition in test [7] and in test [8] were -6.05% (inactive) and 11% (inactive), respectively.
`COc1ccc(-c2onc(C)c2-c2ccccc2)c(O)c1`: the viability in test [1] was 99.5%; in test [3], 99.5% (inactive); in test [4], 79.6% (inactive); in test [5], 18.5% (active); in test [6] (setting [9]), 62.9%; in test [6] (setting [10]) it was 18.5%. Further, the Her2 level in test [2] was 73% (inactive). Further, the differential viability (reversal) in test [6] (H69AR cells + 2 uM doxorubicin) is -44.4% (inactive). The inhibition (in general, the drop in the measured response relative to a control, in per cent) in test [7] is -4.53% (inactive); in test [8], 0.32% (inactive).
Take `Cc1ccc(N2CC(C(=O)Nc3nnc(C)s3)CC2=O)cc1` (stereo not given): the viability was 110% in test [1]; 110% (inactive) in test [3]; 86.2% (inactive) in test [4]; 106% (inactive) in test [5]; 89.9% in test [6] (setting [9]); 106% in test [6] (setting [10]). In addition, in test [2], the Her2 level was 90% (inactive). In addition, in test [6] (H69AR cells + 2 uM doxorubicin), the differential viability (reversal) is 16.4% (inactive). The figures for the inhibition in test [7] and in test [8] were -4.67% (inactive) and 0.65% (inactive), respectively.
Consider `CCc1ccc(CN(C)CCc2ccccn2)cc1`, for which the viability in test [1] was 108%; in test [3], 108% (inactive); in test [4], 106% (inactive); in test [5], 102% (inactive); in test [6] (setting [9]), 85.8%; in test [6] (setting [10]) it was 102%. Besides, the Her2 level in test [2] was 86% (inactive). Also, the differential viability (reversal) in test [6] (H69AR cells + 2 uM doxorubicin) was 16.7% (inactive). Also, the inhibition in test [7] was -5.62% (inactive); in test [8], -3.02% (inactive).
With `Cc1ccccc1-n1c(=O)c2ccccc2n2nnnc12`, the viability in test [1] is 80%; in test [3], 80% (inactive); in test [4], 101% (inactive); in test [5] it was 93% (inactive); in test [6] (setting [9]), 94.1%; in test [6] (setting [10]) it was 93%. Moreover, the Her2 level in test [2] was 112% (inactive). Moreover, the differential viability (reversal) in test [6] (H69AR cells + 2 uM doxorubicin) is -1.09% (inactive). Besides, the inhibition in test [7] was 0% (inactive); in test [8], -15.6% (inactive).
As to `COc1ccccc1N1CCN(C(=O)c2c(-c3c(Cl)cccc3Cl)noc2C)CC1`, the viability is 104% in test [1]; 104% (inactive) in test [3]; 79% (inactive) in test [4]; 105% (inactive) in test [5]; 90.3% in test [6] (setting [9]); 105% in test [6] (setting [10]). The Her2 level in test [2] was 82.5% (inactive). In test [6] (H69AR cells + 2 uM doxorubicin), the differential viability (reversal) was 15% (inactive). Further, the inhibition is -5.95% (inactive) in test [7] and 2.46% (inactive) in test [8].
On to `COc1ccccc1CN1C(=O)CCC1(C)C(=O)NC1CCCCCC1` (stereo not given), for which the viability in test [1] was 83%; in test [3] it was 83% (inactive); in test [4], 101% (inactive); in test [5] it was 98.1% (inactive); in test [6] (setting [9]), 95.2%; in test [6] (setting [10]), 98.1%. In test [2], the Her2 level was 99% (inactive). Moreover, in test [6] (H69AR cells + 2 uM doxorubicin), the differential viability (reversal) is 2.86% (inactive). In addition, the values for the inhibition in test [7] and in test [8] were -2.13% (inactive) and 2.62% (inactive), respectively.
Regarding `Cc1cc(=O)n(CC(C)C)c(O)c1C#N`, the viability was 106% in test [1]; 106% (inactive) in test [3]; 99.4% (inactive) in test [4]; 104% (inactive) in test [5]; 104% in test [6] (setting [9]); 104% in test [6] (setting [10]). The Her2 level in test [2] was 98% (inactive). The differential viability (reversal) in test [6] (H69AR cells + 2 uM doxorubicin) is 0.33% (inactive). In addition, the inhibition in test [7] was 0.53% (inactive); in test [8], 5.08% (inactive).
For `CN1CCN(C(=O)CCC(=O)c2ccc(F)cc2)CC1`, the viability in test [1] is 114%; in test [3], 114% (inactive); in test [4], 96.4% (inactive); in test [5] it was 94.8% (inactive); in test [6] (setting [9]), 87.2%; in test [6] (setting [10]), 94.8%. Moreover, the Her2 level in test [2] is 79.5% (inactive). In addition, the differential viability (reversal) in test [6] (H69AR cells + 2 uM doxorubicin) was 7.6% (inactive). Moreover, the inhibition in test [7] was -8.53% (inactive); in test [8], -3.77% (inactive).
As to `CS(=O)(=O)C1=C(O)C(=O)N(c2ccccc2)C1c1ccccc1` (stereo not given), the viability in test [1] is 109%; in test [3], 109% (inactive); in test [4] it was 104% (inactive); in test [5], 105% (inactive); in test [6] (setting [9]), 94.4%; in test [6] (setting [10]) it was 105%. In test [2], the Her2 level was 106% (inactive). In test [6] (H69AR cells + 2 uM doxorubicin), the differential viability (reversal) is 10.3% (inactive). The inhibition in test [7] was -4.73% (inactive); in test [8], 0.33% (inactive).
On to `O=C(c1ccc(S(=O)(=O)N2CCOCC2)cc1)N(c1ccc(F)cc1)C1C=CS(=O)(=O)C1` (stereo not given), for which the viability was 97.5% in test [1]; 97.5% (inactive) in test [3]; 75.1% (inactive) in test [4]; 97% (inactive) in test [5]; 92.4% in test [6] (setting [9]); 97% in test [6] (setting [10]). Further, in test [2], the Her2 level is 109% (inactive). Moreover, the differential viability (reversal) in test [6] (H69AR cells + 2 uM doxorubicin) is 4.64% (inactive). Besides, the inhibition in test [7] is -1.92% (inactive); in test [8], -9% (inactive).
Regarding `CCOC(=O)N1CCN(CC(O)COc2ccccc2C(C)CC)CC1` (stereo not given), the viability in test [1] is 104%; in test [3] it was 104% (inactive); in test [4], 99% (inactive); in test [5], 94.7% (inactive); in test [6] (setting [9]) it was 93.2%; in test [6] (setting [10]) it was 94.7%. Moreover, the Her2 level in test [2] is 92.5% (inactive). In addition, the differential viability (reversal) in test [6] (H69AR cells + 2 uM doxorubicin) is 1.52% (inactive). In addition, the inhibition in test [7] is 31.6% (active); in test [8], 29.2% (inactive).
As to `COc1ccc2c(c1)cc(C(=O)O)n2C`, the viability in test [1] is 92.5%; in test [3] it was 92.5% (inactive); in test [4], 102% (inactive); in test [5], 98.7% (inactive); in test [6] (setting [9]), 89.9%; in test [6] (setting [10]), 98.7%. For the same molecule, in test [2], the Her2 level was 73% (inactive). For the same molecule, the differential viability (reversal) in test [6] (H69AR cells + 2 uM doxorubicin) was 8.84% (inactive). Also, the values for the inhibition in test [7] and in test [8] were -5.39% (inactive) and -5.67% (inactive), respectively.
Regarding `COc1cc2c(cc1OC)-c1cc(Nc3ccc4c(c3)OCCO4)nc(=O)n1CC2`, the viability is 91.5% in test [1]; 91.5% (inactive) in test [3]; 63.2% (inactive) in test [4]; 71.2% (inactive) in test [5]; 78.1% in test [6] (setting [9]); 71.2% in test [6] (setting [10]). Also, the Her2 level in test [2] is 82.5% (inactive). Also, the differential viability (reversal) in test [6] (H69AR cells + 2 uM doxorubicin) was -6.86% (inactive). Further, the inhibition was -0.91% (inactive) in test [7] and -4.17% (inactive) in test [8].
Consider `COc1ccc(-c2ccc(CCC(=O)O)n2NC(=O)c2cccs2)cc1`, for which the viability is 122% in test [1]; 122% (inactive) in test [3]; 95.5% (inactive) in test [4]; 101% (inactive) in test [5]; 98.3% in test [6] (setting [9]); 101% in test [6] (setting [10]). Further, the Her2 level in test [2] was 92% (inactive). Further, the differential viability (reversal) in test [6] (H69AR cells + 2 uM doxorubicin) was 3% (inactive). For the same molecule, the inhibition is -2.76% (inactive) in test [7] and 2.06% (inactive) in test [8].

The values are drawn from PubChem BioAssay.
